# PMC3272321 (Chemical biology & drug design, 2011)
# Assays:
# aqueous solubility = format: physicochemical; conditions: water
# [1] = test system: pancreatic cancer cells Panc-1; test: cell proliferation by hexosaminidase assay; format: cell-based; conditions: Panc-1 cells, 1 and 10 μM, 24–72 h
# In short: (§1)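 Cells seeded at 5×10^3/well, attached overnight, then exposed to the test compound for 24, 48 and 72 h. The compound was given from DMSO at 0.1% final DMSO in medium with 5% FBS, with DMSO-only controls. H441 were maintained in McCoy's 5A with 5% FBS. Panc-1 and MiaPaCa-2 were maintained in RPMI 1640 with 10% FBS. Readout was hexosaminidase: 7.5 mM p-nitrophenyl substrate solution (citrate, pH 5), 37°C 30 min, glycine/EDTA stop (pH 10.4), A405.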
# xenograft Panc-1 tumors = test: mouse model of xenograft Panc-1 tumors; format: in vivo, athymic nude mice; conditions: 5 μg intraperitoneal daily for 3 weeks
# In short: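 Five-week-old male athymic nude mice received 1 × 10^6 Panc-1 cells in each flank. Once tumors reached about 500 mm3, the test compound was given intraperitoneally at 5 μg/injection daily for 3 weeks. Tumors were measured weekly by caliper, with volume = length × width × depth × 0.5236. Tumors were excised and weighed at sacrifice. n = 4 per group versus untreated control, significance at p < 0.05.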
# [2] = test system: lung adenocarcinoma H441 cells; test: cell proliferation by hexosaminidase assay; format: cell-based, Human; conditions: 1 and 10 μM, 24–72 h
# In short: as §1
# [3] = format: in vivo, athymic nude rats; conditions: for route of clearance: images through 24 h
# [4] = test system: pancreatic cancer cells MiaPaCa-2; test: cell proliferation by hexosaminidase assay; format: cell-based; conditions: MiaPaCa-2 cells, 1 and 10 μM, 24–72 h
# In short: as §1
# [5] = Tc-99m-labeled EFAH, intravenous, rats, 24 h
compound,measurement,setting,value
"O=C1C(=Cc2ccccc2F)CNCC1=Cc1ccccc1F [EF24, 3,5-Bis-(2-fluorobenzylidene)-4-piperidone, reference compound]",solubility,aqueous solubility,1200 µg/mL
"NNc1ccc(C(=O)NCCN2CC(=Cc3ccccc3F)C(=O)C(=Cc3ccccc3F)C2)cn1 [EFAH, N-{2-[3,5-Bis-(2-fluorobenzylidene)-4-oxo-piperidin-1-yl]-ethyl}-6-hydrazinonicotinamide]",anti-proliferative activity compared with EF24,[1],as effective as EF24
same,excised tumor weight,"xenograft Panc-1 tumors; at necropsy, control about 2.5 g",0.45 g
same,mean tumor volume reduction,xenograft Panc-1 tumors; versus control,79%
same,tumor weight decrease,xenograft Panc-1 tumors; versus control,82%
same,anti-proliferative activity compared with EF24,[2],as effective as EF24
same,solubility,aqueous solubility,3500 µg/mL
same,injected dose accumulated in intestine,[3]; [5],~14.3%
same,injected dose accumulated in liver,[3]; [5],Approximately 23.7%
same,route of clearance,"[3]; intravenous, rats",mostly eliminated by hepatobiliary route
same,anti-proliferative activity compared with EF24,[4],as effective as EF24
"Tc-99m-labeled N-{2-[3,5-Bis-(2-fluorobenzylidene)-4-oxo-piperidin-1-yl]-ethyl}-6-hydrazinonicotinamide [Tc-99m-EFAH]",accumulation of radiolabeled compound in tumor tissue,"[3]; intravenous, rats with H441 xenograft, 24 h","measurable, but little"
same,route of clearance,"[3]; intravenous, rats",clearance depended on hepatobiliary route
same,free Tc-99m radioactivity in rat urine by HPLC,[3]; urine collected after 30 min of injection,no free Tc-99m radioactivity was found
